According to ChEMBL document CHEMBL1121947 (J Med Chem, 1982):

How the values were obtained:
GABA transporter = GABA transporter (Rattus norvegicus, UniProt P31647+P23978+P31646+P48056); assay: Inhibition of high affinity neuronal GABA uptake by synaptosomes of rat brain membrane; format: functional, subcellular
[1] = pKA value was determined; Experiment 1; format: physicochemical
[2] = biological target: GABA-A receptor; anion channel; assay: Inhibition of [3H]GABA binding to Gamma-aminobutyric acid receptor of rat brain synaptosomal membranes; format: cell membranes, Membrane
Procedure, shortened: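 Rat brain synaptic membranes (0.8–1.2 mg protein) were incubated in triplicate for 5 min at 4 °C in 0.05 M Tris-citrate pH 7.1 with 5 nM [3H]GABA, plus 1 mM GABA or 100 µM test agent. Protein was measured by Lowry.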

[3] = pKA value was determined; Experiment 2; format: physicochemical

SMILES	IC50 (GABA transporter) [µM]	pKa [1]	IC50 [2] [µM]	pKa [3]
O=C(O)[C@H]1CNC[C@@H](O)C1	173	3.5	> 100	8.9
O=C(O)[C@H]1CNCC[C@@H]1O	203	3.1	> 100	9.4
CC(=O)N[C@@H]1CCNC[C@@H]1C(=O)O	> 300	3.2	> 100	9.7
CC(=O)N[C@@H]1CNC[C@H](C(=O)O)C1	240	3	> 100	8.6
NCCCC(=O)O [GAMMA-AMINOBUTYRIC ACID]	–	4	–	10.7
O=C(O)C1CCNCC1 [ISONIPECOTIC ACID]	> 300	3.8	0.33	10.5
O=C(O)C1CCCNC1 (configuration not stated) [NIPECOTIC ACID]	–	3.9	> 100	10.3

Now from value to compound:

IC50 (GABA transporter) [µM]	pKa [1]	IC50 [2] [µM]	pKa [3]	SMILES
> 300	3.7	12	10	O=C(O)[C@@H]1CCNC[C@@H]1O
> 300	3.6	43	9.3	O=C(O)[C@@H]1CCNC[C@H]1O
11	3.4	> 100	10	O=C(O)[C@H]1CNCC[C@H]1O
